An excerpt weighted towards active compounds, which were near 3.1% of everything screened.
OX1R antag-1: blocks the human orexin 1 receptor. O43613. OX1R-expressing cells, FRET antagonist read-out. inhibition, % at 6.6 µM. 330,000 compounds, 1.8% hits. AID 485270; in the data active = inhibition mostly above about 38%, no sharp cut-off; inactive = mostly below about 40%
Target sequence (O43613 whole entry, looked up): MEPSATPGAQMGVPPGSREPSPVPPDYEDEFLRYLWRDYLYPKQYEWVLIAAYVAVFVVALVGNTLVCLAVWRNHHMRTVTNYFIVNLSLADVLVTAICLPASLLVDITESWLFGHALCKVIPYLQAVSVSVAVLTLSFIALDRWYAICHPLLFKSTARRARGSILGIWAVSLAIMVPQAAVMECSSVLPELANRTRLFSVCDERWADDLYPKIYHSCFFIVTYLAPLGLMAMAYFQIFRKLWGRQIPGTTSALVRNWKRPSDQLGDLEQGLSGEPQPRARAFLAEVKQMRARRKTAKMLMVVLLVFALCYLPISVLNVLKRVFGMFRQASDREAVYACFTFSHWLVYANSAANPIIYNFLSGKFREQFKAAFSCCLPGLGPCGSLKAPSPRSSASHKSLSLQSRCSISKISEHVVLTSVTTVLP
GPR7 antagonist: human neuropeptides B/W receptor 1 antagonism; P48145; GPR7-expressing cells, fluorescence antagonist assay; inhibition, % at 4.4 µM; 290,000 compounds, 1.1% hits; AID 1861; in the data active = inhibition above about 16%, passing the limit was not always enough;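 also: cells stimulated with the agonist NPW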
OX1R antag-2: human HCRTR1 antagonism; 330,000 compounds, 0.43% hits; O43613; CHO/OX1R cells, Fluo-8 calcium fluorescence, orexin A; inhibition, % at 5 µM; AID 434989;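 active = inhibition above its plate's threshold, mean inhibition of all tested compounds on the plate plus 3 SD, cut at about 37% in these data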
CHO parental Ca: counter-screen: ATP calcium response change in parental CHO cells; parental CHO-K1, ATP-induced calcium, Fluo-8 fluorescence; AID 463079; inhibition, % at 5.6 µM; 330,000 compounds, 0.63% hits;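 active = inhibition above that plate's mean sample inhibition plus 3 SD, cut at about 26% in these data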
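Assay system: untransfected parental CHO cell line. Also added: ATP agonist challenge. Dosing: one dose, 5.6 µM nominal. Measured by: Fluo-8 fluorescence. Read-out: % inhibition. Benchmarks: ATP wells versus no-ATP DMSO wells. Repeats: no replicates.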
GalR3 antag: human GalR3 antagonism. O60755. HEK293 GalR3-CNG cAMP membrane potential fluorescence; galR3 body fused to GalR1 C-terminus. inhibition, % at 3 µM. 360,000 compounds, 0.44% hits;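 active = inhibition above the screen-wide average plus 3 SD, cut at about 13% in these data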;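 also: forskolin and galanin both at EC90 stimulate the cells; cAMP rise reported by CNG channel membrane potential dye signal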
GPR7 antag conf: confirmation of human GPR7 antagonists; AID 1952; GPR7-expressing cells, calcium fluorescence antagonist mode; 2,400 compounds, 52% hits; shares compounds with GPR7 antagonist; inhibition, % at 4.4 µM; in the data active = inhibition above about 24%;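 also: stimulated with the GPR7 agonist NPW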
MCHR1 antagonist: counter-screen for GPR7 antagonists: antagonists of human MCHR1. shares compounds with GPR7 antagonist. MCHR1-expressing cells, fluorescence antagonist assay. inhibition, % at 4.4 µM. 2,400 compounds, 62% hits. AID 2148; in the data active = inhibition above about 22%
Hits are given with their value; n = inactive; x = no result shown.

SMILES	OX1R antag-1	GPR7 antagonist	OX1R antag-2	CHO parental Ca	GalR3 antag	GPR7 antag conf	MCHR1 antagonist
CCCc1ccc(C(C)NC(=S)NCc2ccc(F)cc2)cc1 (configuration not stated)	n	59	n	33	n	79	93
Cc1ccc(-c2nnn(CC(=O)N(c3ccc(F)cc3)C(C(=O)NC3CCCC3)c3ccco3)n2)o1 (configuration not stated)	n	n	n	n	x	x	x
CC(C)CC(NC(=O)C1CCC(C)CC1)C(=O)NCc1cccnc1 (configuration not stated)	n	n	n	n	n	x	x
C/C(=N\NC1=NCCN1)c1ccccc1	n	n	n	n	n	x	x
COc1ccc(OCCOc2ccc(S(=O)(=O)N3CCCC3)cc2[N+](=O)[O-])cc1	n	x	n	n	n	x	x
O=c1c2ccc([N+](=O)[O-])cc2ncn1CCOc1ccc(Cl)cc1	n	26	n	n	n	44	62
CCN1CCN(C(c2ccccc2OC)c2nnnn2C2CCCCC2)CC1 (configuration not stated)	n	30	n	n	n	n	n
CCCCn1c(N)c(Br)c(=O)[nH]c1=O	n	n	n	n	n	x	x
O=C(NCc1ccco1)/C(=C\c1ccc(F)cc1)NC(=O)c1ccco1	n	29	n	n	n	n	n
COC(=O)CSc1nnc(-c2ccc(S(=O)(=O)N3CCCC3)cc2)o1	n	n	n	n	n	x	x
O=C1CCC(c2ccccc2)(C2CCN(Cc3ccccc3)CC2)C(=O)N1 (configuration not stated)	n	x	n	n	n	x	x
O=[N+]([O-])c1ccc(Sc2ccccc2)nc1	n	n	n	n	n	x	x
COc1cccc(C(=O)NC2CC3CCC(C2)N3Cc2ccccc2)c1 (configuration not stated)	n	n	n	n	n	x	x
O=C1Nc2cc(C(=O)NCCCN3CCOCC3)ccc2S/C1=C/c1ccccc1F	n	40	n	n	n	33	28
CC(C)c1nc(SCC(=O)c2c[nH]c3ccccc23)n[nH]1	n	33	n	n	n	n	n
CC(C)CC(NC(=O)C1CCC(C)CC1)C(=O)Nc1cccnc1 (configuration not stated)	n	28	n	n	n	n	34
COC(=O)CSc1nc(N)c(C#N)c(CC(C)C)c1C#N	n	26	n	n	n	n	n
O=C(COC(=O)c1ccccn1)NCc1ccccc1Cl	n	24	n	n	n	n	n
O=C1c2cccc3cccc(c23)C(=O)N1Cc1cccnc1	n	n	n	n	n	x	x
Cc1ccc(S(=O)(=O)N2[C@@H](Cc3ccccc3)CO[C@H]2CC(=O)c2cccs2)cc1	x	x	x	x	n	x	x
O=C1Nc2cc(C(=O)NCCCN3CCOCC3)ccc2S/C1=C/c1cccc(Cl)c1	n	n	n	n	n	x	x
COc1ccccc1/C=N/NC(=O)c1cccc(OC(F)(F)C(F)F)c1	n	n	n	n	n	x	x
CCc1cccc(C)c1NC(=O)Cc1ccsc1	n	n	n	n	n	x	x
CN(CC(=O)Nc1cccc(F)c1)C(=O)c1cn(-c2ccccc2)nc1-c1cccs1	n	n	n	n	n	x	x
Cc1nc(NCc2ccccn2)c2c3c(sc2n1)CCCC3	n	32	n	n	n	25	22
SMILES	OX1R antag-1	GPR7 antagonist	OX1R antag-2	CHO parental Ca	GalR3 antag	GPR7 antag conf	MCHR1 antagonist
C/C(NCCc1ccccc1)=C1/CCOC1=O	x	x	x	x	n	x	x
CCN(c1ccc(OC)cc1)S(=O)(=O)c1cc(-c2cc(C)no2)ccc1OC	n	n	n	n	n	x	x
S=C(NCc1ccccc1)Nc1ccc(Oc2ccccc2)cc1	n	28	n	n	n	n	29
CC(C)CCC1(CCNC(C)c2cccs2)CCOC(C)(C)C1 (configuration not stated)	n	23	n	n	n	n	n
COc1ccc(Cc2nc3ccc(C(=O)NCCc4ccccn4)cc3o2)cc1OC	n	22	n	n	n	n	n
COc1ccccc1CNc1nc(NCC2CC2)nc2ccsc12	x	x	x	x	n	x	x
O=C1c2ccccc2C(=O)c2c1cccc2N1CCCC1	n	n	n	n	n	x	x
CN(C)S(=O)(=O)c1ccc(N2CCCC2)c(C(=O)NC(c2ccccc2)c2ccccc2)c1	n	25	n	n	n	32	22
Cc1cc(N2CCN(C(=O)OC(C)(C)C)C[C@H]2C)ccc1N1CCN(Cc2ccccc2)[C@@H](C)C1	x	x	x	x	n	x	x
COCCOC(=O)c1[nH]c2c(c1C)C(=O)CC(c1ccco1)C2 (configuration not stated)	n	24	n	n	n	n	36
Cc1cc(C)n2ncc(-c3cccc(Br)c3)c2n1	n	n	n	n	n	x	x
Clc1ccc(-c2cccc3nccn23)c(Cl)c1	x	x	x	x	n	x	x
Cc1ccc(NCc2nnc(SCC(=O)OC3CCCCC3)o2)c(C)c1	n	28	n	n	n	n	23
C=CCN(CC=C)S(=O)(=O)c1ccc(NC(=S)NC(=O)Cc2ccc(OC)cc2)cc1	n	34	n	n	n	50	65
CCn1c2ccccc2c2cc(NC(=O)CNCc3ccccc3OC)ccc21	n	n	n	n	n	x	x
COCCCNC(=O)C[C@@H]1C[C@@]2(C(=O)OC)CCCCC=C2N(CCc2ccc(OC)c(OC)c2)C1=O	x	x	x	x	n	x	x
CCC1(C)N([O-])C(C)=C(c2ccccc2)[N+]1=O (configuration not stated)	n	28	n	n	n	n	n
O=P(Cc1cc(Br)cc(Br)c1OCCO)(c1ccccc1)c1ccccc1	n	33	n	n	n	39	n
Cc1ccc(-n2nc(C(=O)NN)c(C)c(C#N)c2=O)cc1Cl	n	n	n	n	n	x	x
O=C(O)CCCN1C(=O)c2cccc3cccc(c23)C1=O	n	n	n	n	n	x	x
COc1ccc(-n2c(C)cc(/C=C3\C(=N)N4N=C(CC(=O)N5CCOCC5)SC4=NC3=O)c2C)cc1	n	32	n	n	n	n	n
CC(C)Cc1ccc(C(C)C(=O)Nc2cccnc2)cc1 (configuration not stated)	n	54	90	69	n	46	68
COC(=O)CSc1nnc(-c2ccc(S(=O)(=O)NCc3cccs3)cc2)o1	n	22	n	n	n	58	38
COc1ccccc1NCCC(=O)O	n	n	n	n	n	x	x
O=C(Cc1ccc([N+](=O)[O-])cc1)Nc1ccc2c(c1)CCC2	n	22	n	n	n	n	27
CC(C)NC(=O)N(C)C[C@H]1OCCCC[C@H](C)Oc2ccc(NS(=O)(=O)c3ccccc3)cc2C(=O)N([C@H](C)CO)C[C@H]1C	x	x	x	x	n	x	x
CCOC(=O)C(C(=O)N(C)Cc1ccccc1)C1CCCCC1 (configuration not stated)	n	32	n	n	n	27	30

From PubChem BioAssay
